The values below come from ChEMBL document CHEMBL3621194, “Synthesis of Triazole-Linked Analogues of c-di-GMP and Their Interactions with Diguanylate Cyclase” (J Med Chem, 2015).

Activity calls are given as the source filed them. The rule behind the calls is not given here.

The test system of one experiment is Caulobacter vibrioides. Put plainly: Inhibition of Caulobacter crescentus PleD assessed as residual enzyme activity at 100 uM using 100 uM GTP substrate. The procedure, abridged:
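PleD residual DGC activity at 100 µM compound with 100 µM GTP substrate, measured by circular dichroism, or by reverse-phase HPLC of nucleotide content when compound CD spectra interfered.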

The subject of experiment [1] is Pseudomonas aeruginosa. Put plainly: Inhibition of Pseudomonas aeruginosa RocR assessed as residual enzyme activity at 100 uM using 30 uM c-di-GMP substrate. In short, it runs like this: (§1)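 RocR PDE activity measured with 30 µM c-di-GMP substrate, with or without inhibitors. For IC50, initial velocity used and residual activity fitted to log-dose vs response curve; points are mean and SD of three independent experiments. Single-point screens used 100 µM compound.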

Experiment [2] is described as follows: Inhibition of Caulobacter crescentus PleD. Details: species or system Caulobacter vibrioides. The procedure, abridged:
(§2)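 DGC activity of PleD measured by circular dichroism with 100 µM GTP substrate; where compound CD spectra interfered, nucleotide content analysed by reverse-phase HPLC. Initial velocity used for IC50; residual activity versus inhibitor concentration fitted to log-dose vs response curve, mean and SD of three independent experiments.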

A short description of experiment [3]: Inhibition of Caulobacter crescentus PleD using 100 uM GTP substrate. Details: species or system Caulobacter vibrioides. In short, it runs like this: as §2
In experiment [4] the test system is Pseudomonas aeruginosa. Put plainly: Inhibition of biofilm formation of Pseudomonas aeruginosa PAO1 at 7.81 to 500 uM incubated for 16 hrs by crystal violet staining method. It is filed as functional, organism-based. The procedure, abridged: (§3)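 P. aeruginosa PAO1 or E. coli MG1655 grown 14 h at 37°C in M9 with 0.4% glucose (E. coli medium also with 2.5% LB). Cultures diluted in fresh medium, compound in DMSO or DMSO alone added, then incubated 16 h at 30°C. Planktonic A600 read; wells washed with PBS, air-dried, stained with 1% crystal violet, solubilised in ethanol, A595 read.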

A further experiment concerns Escherichia coli. Put plainly: Inhibition of biofilm formation of Escherichia coli MG1655 7.81 to 500 uM incubated for 16 hrs by crystal violet staining method. It is filed as functional, organism-based. The procedure, abridged:
as §3

The subject of experiment [5] is Pseudomonas aeruginosa. Put plainly: Effect on cdrA expression in Pseudomonas aeruginosa PAO1 at 200 uM by real time RT-PCR method. It is filed as functional, organism-based. In short, it runs like this:
(§4)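 P. aeruginosa PAO1 grown at 37°C in M9 minimal medium with 0.4% glucose, plus DMSO or 200 µM compound in DMSO, to A600 2.0. Total RNA extracted, DNase-treated, reverse transcribed; qPCR with 5 ng cDNA per reaction and 300 nM primers, fluorescence read in the 60°C step. Normalized to 16S rRNA; relative fold change by 2∆∆Ct method.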
Background: In qPCR the cycle at which signal appears reflects the starting amount.

Experiment [6] has as its system Pseudomonas aeruginosa. Put plainly: Effect on pctC expression in Pseudomonas aeruginosa PAO1 at 200 uM by real time RT-PCR method. The experiment is classed as functional, organism-based. In short, it runs like this: as §4
The nature of experiment [7]: Inhibition of Pseudomonas aeruginosa RocR assessed as residual enzyme activity using 30 uM c-di-GMP substrate. The procedure, abridged:
as §1

Experiment [8] deals with Pseudomonas aeruginosa. Put plainly: Inhibition of Pseudomonas aeruginosa WspR assessed as residual enzyme activity at 100 uM. The procedure, abridged:
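WspR DGC activity measured by circular dichroism under the same conditions as for PleD, with 100 µM compound; read-out as residual activity.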

Experiment [9] has as its system Pseudomonas aeruginosa. Put plainly: Inhibition of Pseudomonas aeruginosa YfiN containing HAMP-GGDEF domain assessed as residual enzyme activity up to 250 uM.

For `Nc1nc2c(ncn2CCCn2cc(COC[C@H]3O[C@@H](n4cnc5c(=O)[nH]c(N)nc54)[C@H](O)[C@@H]3O)nn2)c(=O)[nH]1`, the Activity in the experiment on Caulobacter vibrioides worked out at 82%; in the experiment with Pseudomonas aeruginosa [1], 163%.

Turning to `Nc1nc2c(ncn2CCCCn2cc(Cn3cnc4c(=O)[nH]c(N)nc43)nn2)c(=O)[nH]1`, the Activity came out at 87% in the experiment with Caulobacter vibrioides and 92% in the experiment on Pseudomonas aeruginosa [1].

Turning to `Nc1nc(Cl)c2ncn(CCn3cc(Cn4cnc5c(Cl)nc(N)nc54)nn3)c2n1`, the Activity turned out to be 92% in the experiment on Caulobacter vibrioides and 86% in the experiment with Pseudomonas aeruginosa [1].

Regarding `Nc1nc2c(ncn2Cc2cn(C[C@H]3O[C@@H](n4cnc5c(=O)[nH]c(N)nc54)[C@H](O)[C@@H]3O)nn2)c(=O)[nH]1`, the values for the Activity in the experiment on Caulobacter vibrioides and with Pseudomonas aeruginosa [1] were 89% and 77%, respectively.

In the case of `Nc1nc2c(ncn2[C@@H]2O[C@@H]3COP(=O)(O)O[C@H]4[C@@H](O)[C@H](n5cnc6c(=O)[nH]c(N)nc65)O[C@@H]4COP(=O)(O)O[C@H]3[C@H]2O)c(=O)[nH]1`, the 50% inhibitory concentration (IC50) (in general, the concentration that inhibits the measured activity by half) in experiment [2] came out at 5 µM.

As to `Clc1ncnc2c1ncn2CCCn1cc(Cn2cnc3c(Cl)ncnc32)nn1`, the Activity was found to be 97% with Caulobacter vibrioides and 93% in the experiment with Pseudomonas aeruginosa [1].

Consider `Nc1nc(Cl)c2ncn(CCCn3cc(Cn4cnc5c(Cl)nc(N)nc54)nn3)c2n1`, for which the results for the Activity with Caulobacter vibrioides and in the experiment with Pseudomonas aeruginosa [1] were 32% and 96%, respectively. In addition, the half-inhibitory concentration (IC50) in [3] came to 25.5 µM. The inhibition result with Pseudomonas aeruginosa [4] and in the experiment with Escherichia coli was “inactive” each time. Further, the result in the experiment on Pseudomonas aeruginosa [5] and in the experiment with Pseudomonas aeruginosa [6] was inactive.

Turning to `Nc1nc2c(ncn2[C@@H]2O[C@H](Cn3cc(COC[C@H]4O[C@@H](n5cnc6c(N)ncnc65)[C@H](O)[C@@H]4O)nn3)[C@@H](O)[C@H]2O)c(=O)[nH]1`, the Activity is 97% in the experiment with Caulobacter vibrioides and 79% in the experiment on Pseudomonas aeruginosa [1].

As to `CNc1nc(N)nc2c1ncn2CCCn1cc(Cn2cnc3c(NC)nc(N)nc32)nn1`, the Activity with Caulobacter vibrioides worked out at 96%; in the experiment with Pseudomonas aeruginosa [1] it was 70%.

As for `Nc1nc2c(ncn2[C@@H]2O[C@H](COCc3cn(C[C@H]4O[C@@H](n5cnc6c(=O)[nH]c(N)nc65)[C@H](O)[C@@H]4O)nn3)[C@@H](O)[C@H]2O)c(=O)[nH]1`, the Activity in the experiment with Caulobacter vibrioides came out at 63%; in the experiment with Pseudomonas aeruginosa [1], 88%.

As to `Nc1nc(NCc2ccccc2)c2ncn(CCCn3cc(Cn4cnc5c(NCc6ccccc6)nc(N)nc54)nn3)c2n1`, the results for the Activity in the experiment on Caulobacter vibrioides and with Pseudomonas aeruginosa [1] were 109% and 75%, respectively.

On to `Nc1ncnc2c1ncn2[C@@H]1O[C@H](COCc2cn(C[C@H]3O[C@@H](n4cnc5c(N)ncnc54)[C@H](O)[C@@H]3O)nn2)[C@@H](O)[C@H]1O`, for which the Activity was determined as 105% in the experiment with Caulobacter vibrioides and 113% in the experiment with Pseudomonas aeruginosa [1].

On to `Nc1ncnc2c1ncn2CCCn1cc(Cn2cnc3c(N)ncnc32)nn1`, for which the Activity was 106% in the experiment with Caulobacter vibrioides and 64% in the experiment with Pseudomonas aeruginosa [1].

In the case of `Nc1nc2c(ncn2CCn2cc(Cn3cnc4c(=O)[nH]c(N)nc43)nn2)c(=O)[nH]1`, the Activity in the experiment with Caulobacter vibrioides turned out to be 104%; in the experiment on Pseudomonas aeruginosa [1] it was 77%.

On to `Nc1nc(Cl)c2ncn(CCCCn3cc(Cn4cnc5c(Cl)nc(N)nc54)nn3)c2n1`, for which the figures for the Activity in the experiment on Caulobacter vibrioides and in the experiment with Pseudomonas aeruginosa [1] were 98% and 128%, respectively.

Turning to `Nc1nc2c(ncn2CCCn2cc(Cn3cnc4c(=O)[nH]c(N)nc43)nn2)c(=O)[nH]1`, the Activity was 12.5% with Caulobacter vibrioides, 41% in the experiment with Pseudomonas aeruginosa [1] and 20% in the experiment with Pseudomonas aeruginosa [8]. The IC50 in experiment [3] amounted to 17.5 µM; in [7], 66.3 µM. Moreover, the inhibition result with Pseudomonas aeruginosa [9], in the experiment on Pseudomonas aeruginosa [4] and in the experiment with Escherichia coli was “inactive” in each case. In addition, the result with Pseudomonas aeruginosa [5] and in the experiment with Pseudomonas aeruginosa [6] was inactive.
